Holding throughout (type): functional, cell-based
Experiment [1] has as its target T1, 5-hydroxytryptamine receptor 6 (Homo sapiens, UniProt P50406). Put plainly: Antagonist activity at human recombinant 5HT6 receptor expressed in HEK293 cells assessed as inhibition of 5HT-induced cAMP accumulation at 10 uM pretreated for 10 mins before 5HT addition measured after 1 hr relative to control. Put shortly: (§1)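 Cells kept at 37 °C under 5% CO2/95% air were suspended in PBS with 2 mM IBMX. They were pretreated with compound (or not) for 10 min, then stimulated with 5-HT for 30 min. HTRF cAMP detection used d2-labelled cAMP and cryptate-labelled anti-cAMP antibody, 1 h at room temperature. Read-out was excitation 314 nm, emission 668 and 620 nm. Results are percent inhibition versus untreated controls.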
For orientation: Cyclic AMP is a second messenger, typically raised through Gs and lowered through Gi signalling.

For experiment [2], the target named is 5-hydroxytryptamine receptor 4 (Homo sapiens) (UniProt Q13639). Put plainly: Antagonist activity at human recombinant 5HT4 receptor expressed in HEK293 cells assessed as inhibition of 5HT-induced cAMP accumulation at 10 uM pretreated for 10 mins before 5HT addition measured after 1 hr relative to control. Put shortly: as §1
Experiment [3] concerns the target 5-hydroxytryptamine receptor 7 (Homo sapiens) (UniProt P34969). Nature of the experiment: Antagonist activity at human recombinant 5HT7 receptor expressed in HEK293 cells assessed as inhibition of 5HT-induced cAMP accumulation at 10 uM pretreated for 10 mins before 5HT addition measured after 1 hr relative to control. The essentials:
as §1

Experiment [4] has as its target T1, 5-hydroxytryptamine receptor 6. Put plainly: Antagonist activity at human recombinant 5HT6 receptor expressed in HEK293 cells assessed as inhibition of 5HT-induced cAMP accumulation pretreated for 10 mins before 5HT addition measured after 1 hr. The essentials:
as §1

Each structure is given as a SMILES string.

Chain of 5-hydroxytryptamine receptor 4 (Homo sapiens) (Q13639 whole entry): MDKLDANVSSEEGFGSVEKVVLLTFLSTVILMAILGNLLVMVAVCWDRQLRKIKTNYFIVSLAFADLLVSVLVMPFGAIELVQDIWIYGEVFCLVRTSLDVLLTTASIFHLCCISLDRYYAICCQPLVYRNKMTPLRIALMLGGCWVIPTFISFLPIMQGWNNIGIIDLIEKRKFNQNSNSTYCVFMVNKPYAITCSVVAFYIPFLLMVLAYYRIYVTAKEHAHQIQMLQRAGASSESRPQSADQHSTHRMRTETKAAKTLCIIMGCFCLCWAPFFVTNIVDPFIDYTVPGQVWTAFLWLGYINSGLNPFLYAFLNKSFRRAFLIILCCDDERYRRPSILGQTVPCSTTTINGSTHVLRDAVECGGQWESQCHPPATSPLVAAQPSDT
T1 sequence (P50406 whole entry): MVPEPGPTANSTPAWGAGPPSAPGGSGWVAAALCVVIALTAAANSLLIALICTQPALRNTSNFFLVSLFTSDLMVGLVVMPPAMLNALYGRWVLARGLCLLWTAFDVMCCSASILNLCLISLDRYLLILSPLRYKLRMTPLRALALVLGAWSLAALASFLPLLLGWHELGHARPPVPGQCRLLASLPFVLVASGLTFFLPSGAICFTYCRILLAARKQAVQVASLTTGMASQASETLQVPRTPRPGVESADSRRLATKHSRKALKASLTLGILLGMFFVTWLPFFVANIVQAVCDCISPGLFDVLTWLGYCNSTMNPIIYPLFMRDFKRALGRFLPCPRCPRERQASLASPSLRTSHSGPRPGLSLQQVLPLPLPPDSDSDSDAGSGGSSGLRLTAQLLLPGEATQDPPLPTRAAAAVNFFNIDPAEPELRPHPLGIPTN
Chain of 5-hydroxytryptamine receptor 7 (Homo sapiens) (P34969 whole entry): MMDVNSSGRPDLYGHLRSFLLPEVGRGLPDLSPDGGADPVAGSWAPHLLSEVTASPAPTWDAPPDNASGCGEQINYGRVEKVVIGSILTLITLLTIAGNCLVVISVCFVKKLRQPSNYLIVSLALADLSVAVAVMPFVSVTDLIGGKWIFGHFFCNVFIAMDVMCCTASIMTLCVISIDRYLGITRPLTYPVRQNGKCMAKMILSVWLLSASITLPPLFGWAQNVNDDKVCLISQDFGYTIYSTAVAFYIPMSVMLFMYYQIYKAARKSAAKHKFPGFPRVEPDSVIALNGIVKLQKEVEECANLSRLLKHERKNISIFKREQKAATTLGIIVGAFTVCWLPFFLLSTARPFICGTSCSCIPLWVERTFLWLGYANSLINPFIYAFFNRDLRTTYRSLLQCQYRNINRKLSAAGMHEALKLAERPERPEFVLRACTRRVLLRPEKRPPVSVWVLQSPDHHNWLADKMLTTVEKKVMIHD

On to `CN1CCN(/N=C/c2c(-c3ccccc3)n(S(=O)(=O)c3cccc4c(N(C)C)cccc34)c3ccccc23)CC1`, for which the inhibition (usually the change of the read-out against control, counted positive when it falls) in experiment [1] was 85.3%; in experiment [2] it was 65%; in experiment [3], 42.2%. Besides, the IC50 (commonly the midpoint of a concentration-inhibition curve) in experiment [4] was determined as 1.4 µM.
With `Cc1ccc(S(=O)(=O)n2c(C)c(/C=N/N3CCN(C)CC3)c3ccccc32)cc1`, in experiment [1], the inhibition turned out to be 49.1%.
The same measure, in the same setting: in the case of `CN1CCN(/N=C/c2c(-c3ccccc3)n(S(=O)(=O)c3ccc(OC(F)(F)F)cc3)c3ccccc23)CC1` it was 38.7%.
As for `CCc1ccc2ccccc2c1S(=O)(=O)n1c(C)c(/C=N/N2CCN(C)CC2)c2ccccc21`, the inhibition in experiment [1] came to 12.2%.
For `CN1CCN(/N=C/c2c(-c3ccccc3)n(S(=O)(=O)c3ccc4ccccc4c3)c3ccccc23)CC1`, the inhibition in experiment [1] came out at 39.6%.
For `CN1CCN(/N=C/c2c(-c3ccccc3)n(S(=O)(=O)c3ccc(Cl)cc3)c3ccccc23)CC1`, in experiment [1], the inhibition turned out to be 30.5%.
For the molecule `Cc1c(C)c(S(=O)(=O)n2c(-c3ccccc3)c(/C=N/N3CCN(C)CC3)c3ccccc32)c(C)c2c1OC(C)(C)C2`, in experiment [1], the inhibition is 22.4%.
Turning to `CN1CCN(/N=C/c2c(-c3ccccc3)n(S(=O)(=O)c3cn(C)cn3)c3ccccc23)CC1`, the inhibition amounted to 67.4% in experiment [1], 31.1% in experiment [2] and 46.4% in experiment [3]. Further, in experiment [4], the IC50 stood at 3.6 µM.
For the molecule `CN1CCN(/N=C/c2c(-c3ccccc3)n(S(=O)(=O)c3ccc(I)cc3)c3ccccc23)CC1`, the inhibition in experiment [1] came out at 24.3%.
Take `CC(C)c1ccc(S(=O)(=O)n2c(-c3ccccc3)c(/C=N/N3CCN(C)CC3)c3ccccc32)cc1`: the inhibition in experiment [1] turned out to be 35.4%.
Take `CN1CCN(/N=C/c2c(-c3ccccc3)n(S(=O)(=O)c3ccc(F)cc3)c3ccccc23)CC1`: the inhibition worked out at 74.2% in experiment [1], 37.3% in experiment [2] and 28.5% in experiment [3]. The IC50 in experiment [4] is 2.9 µM.
With `COc1cc(C)c(Cl)cc1S(=O)(=O)n1c(C)c(/C=N/N2CCN(C)CC2)c2ccccc21`, the inhibition was 88.6% in experiment [1], 17.9% in experiment [2] and 18.4% in experiment [3]. Further, in experiment [4], the IC50 worked out at 2.4 µM.
Regarding `Cc1c(/C=N/N2CCN(C)CC2)c2ccccc2n1S(=O)(=O)c1ccc(-c2ccc(Cl)cc2)cc1`, the inhibition in experiment [1] was found to be 0.1%.
As for `CCCCc1ccc(S(=O)(=O)n2c(-c3ccccc3)c(/C=N/N3CCN(C)CC3)c3ccccc32)cc1`, in experiment [1], the inhibition amounted to 14.3%.
As for `Cc1c(/C=N/N2CCN(C)CC2)c2ccccc2n1S(=O)(=O)c1ccc(/N=N/c2ccc(N(C)C)cc2)cc1`, in experiment [1], the inhibition was 16.1%.
In the case of `CC1CCN(CC[C@H]2CCCN2S(=O)(=O)c2cccc(O)c2)CC1`, the inhibition in experiment [3] was determined as 104%.
Consider `CCCCN(CCCC)c1cccc2c(S(=O)(=O)n3c(-c4ccccc4)c(/C=N/N4CCN(C)CC4)c4ccccc43)cccc12`, for which, in experiment [1], the inhibition amounted to 21.8%.
Turning to `Cc1c(/C=N/N2CCN(C)CC2)c2ccccc2n1S(=O)(=O)c1ccc(Cl)c2nonc12`, the inhibition in experiment [1] stood at 27.2%.
Still for that read-out and setting: to `CCCCN(CCCC)c1cccc2c(S(=O)(=O)n3c(C)c(/C=N/N4CCN(C)CC4)c4ccccc43)cccc12` belongs 44.6%.
As for `Cc1c(/C=N/N2CCN(C)CC2)c2ccccc2n1S(=O)(=O)c1cccc2c(N(C)C)cccc12`, in experiment [1], the inhibition is 9.5%.
The same measure, in the same setting: to `Cc1c(/C=N/N2CCN(C)CC2)c2ccccc2n1S(=O)(=O)c1ccc(-c2ccccc2)cc1` belongs 15.1%.
Consider `COc1ccc(NS(=O)(=O)c2ccc(I)cc2)cc1N1CCN(C)CC1`, for which the inhibition was 5.8% in experiment [2] and 5% in experiment [3].
Consider `Cc1c(/C=N/N2CCN(C)CC2)c2ccccc2n1S(=O)(=O)c1ccc(F)cc1`, for which the inhibition in experiment [1] is 71.7%; in experiment [2], 83%; in experiment [3] it was 12.3%. Besides, in experiment [4], the IC50 worked out at 4.74 µM.
Turning to `CN1CCN(/N=C/c2c(-c3ccccc3)n(S(=O)(=O)Cc3ccccc3)c3ccccc23)CC1`, in experiment [1], the inhibition is 36.5%.
As to `Cc1c(C)c(S(=O)(=O)n2c(-c3ccccc3)c(/C=N/N3CCN(C)CC3)c3ccccc32)c(C)c2c1OC(C)(C)CC2`, the inhibition in experiment [1] was determined as 20.6%.
Regarding `Cc1c(/C=N/N2CCN(C)CC2)c2ccccc2n1S(=O)(=O)c1ccc([N+](=O)[O-])cc1`, the inhibition in experiment [1] worked out at 52.4%.
With `CN1CCN(/N=C/c2c(-c3ccccc3)n(S(=O)(=O)c3ccccc3)c3ccccc23)CC1`, the inhibition in experiment [1] is 83.5%; in experiment [2], 79.9%; in experiment [3], 34.6%. Further, the IC50 in experiment [4] was 1.8 µM.
Turning to `Cc1c(/C=N/N2CCN(C)CC2)c2ccccc2n1S(=O)(=O)c1ccc2ccccc2c1`, the inhibition came to 78.9% in experiment [1], 92.2% in experiment [2] and 17.1% in experiment [3]. For the same molecule, the IC50 in experiment [4] was found to be 2.04 µM.
For the molecule `COc1ccc(S(=O)(=O)n2c(-c3ccccc3)c(/C=N/N3CCN(C)CC3)c3ccccc32)cc1`, the inhibition in experiment [1] was 31.2%.
With `Cc1ccc(S(=O)(=O)n2c(-c3ccccc3)c(/C=N/N3CCN(C)CC3)c3ccccc32)cc1`, in experiment [1], the inhibition was found to be 33.2%.
In the case of `COc1cc(C)c(Cl)cc1S(=O)(=O)n1c(-c2ccccc2)c(/C=N/N2CCN(C)CC2)c2ccccc21`, the inhibition was 55.3% in experiment [1], 13% in experiment [2] and 72.8% in experiment [3]. In addition, the concentration for half-maximal inhibition (IC50) in experiment [4] is 7.4 µM.
Turning to `CN1CCN(/N=C/c2c(-c3ccccc3)n(S(=O)(=O)c3cccc4ccccc34)c3ccccc23)CC1`, the figures for the inhibition in experiment [1], in experiment [2] and in experiment [3] were 54%, 9.4% and 5%, respectively. For the same molecule, in experiment [4], the IC50 turned out to be 6.6 µM.
Turning to `Cc1c(/C=N/N2CCN(C)CC2)c2ccccc2n1S(=O)(=O)c1ccc(I)cc1`, in experiment [1], the inhibition is 13.5%.

The values are drawn from ChEMBL document CHEMBL2413033, “Design and synthesis of novel series of 5-HT6 receptor ligands having indole, a central aromatic core and 1-amino-4 methyl piperazine as a positive ionizable group” (Bioorg Med Chem, 2013).
